Experiments:
[1] = tested on: A-375; assay: Antiproliferation activity against human A375P cells after 48 hrs by MTT assay in presence of fetal bovine serum; type: functional, cell-based; conditions: A-375, 48 h
Procedure, shortened: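 A375P cells kept in DMEM with 10% FBS and 1% penicillin/streptomycin at 37 °C, 5% CO2. Plated at 5 × 10³ cells/well, left 24 h, then given 12 concentrations (3-fold serial dilution) for 48 h. Viability read by MTT reduction at 590 nm. IC50 from the dose-response curve; each compound tested in triplicate.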

[2] = tested on: NIH3T3; assay: Antiproliferation activity against mouse NIH/3T3 cells after 48 hrs by MTT assay in presence of bovine calf serum; type: cell-based; conditions: NIH3T3, 48 h
[3] = tested on: SK-MEL-2; assay: Antiproliferation activity against human SK-MEL-2 cells after 48 hrs by SRB assay; type: functional, cell-based; conditions: SK-MEL-2, 48 h
Procedure, shortened: (§1)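 Run by the NCI. Cells grown in RPMI 1640 with 5% FBS and 2 mM glutamine, plated at 5000–40,000 cells/well by doubling time, and left 24 h at 37 °C, 5% CO2. Time-zero plates fixed with TCA. Drug (DMSO stock) given at five concentrations for 48 h. Cells fixed with cold TCA (final 10%), stained with 0.4% SRB, and read at 515 nm. IC50 taken as 50% reduction in net protein increase versus control.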

[4] = tested on: SK-MEL-5; assay: Antiproliferation activity against human SK-MEL-5 cells after 48 hrs by SRB assay; type: functional, cell-based; conditions: SK-MEL-5, 48 h; procedure, shortened: as §1
[5] = tested on: UACC-62; assay: Antiproliferation activity against human UACC62 cells after 48 hrs by SRB assay; type: functional, cell-based; conditions: UACC-62, 48 h; procedure, shortened: as §1
[6] = tested on: LOX IMVI; assay: Antiproliferation activity against human LOXIMVI cells after 48 hrs by SRB assay; type: functional, cell-based; procedure, shortened: as §1
[7] = tested on: Malme-3M; assay: Antiproliferation activity against human MALME-3M cells after 48 hrs by SRB assay; type: functional, cell-based; procedure, shortened: as §1
[8] = tested on: M14; assay: Antiproliferation activity against human M14 cells after 48 hrs by SRB assay; type: functional, cell-based; conditions: M14, 48 h; procedure, shortened: as §1
[9] = tested on: MDA-MB-435; assay: Antiproliferation activity against human MDA-MB-435 cells after 48 hrs by SRB assay; type: functional, cell-based; conditions: MDA-MB-435, 48 h; procedure, shortened: as §1
[10] = tested on: SK-MEL-28; assay: Antiproliferation activity against human SK-MEL-28 cells after 48 hrs by SRB assay; type: functional, cell-based; conditions: SK-MEL-28, 48 h; procedure, shortened: as §1
[11] = tested on: UACC-257; assay: Antiproliferation activity against human UACC257 cells after 48 hrs by SRB assay; type: functional, cell-based; conditions: UACC-257, 48 h; procedure, shortened: as §1

SMILES | IC50 [1] | IC50 [2] | also measured
Cc1cc(NC(=O)c2ccc(N3CCOCC3)c(C(F)(F)F)c2)ccc1-n1ccc2c(NC(=O)c3ccccc3)nccc21 | > 10000 nM | – | –
O=C(Nc1ccc(-n2ccc3c(NC(=O)c4ccccc4)nccc32)cc1)Nc1cccc(C(F)(F)F)c1 | 7000 nM | – | –
O=C(Nc1ccc(-n2ccc3c(NC(=O)c4ccccc4)nccc32)cc1)Nc1ccc(Cl)c(C(F)(F)F)c1 | 2400 nM | – | –
O=C(Nc1ccc(-n2ccc3c(NC(=O)c4ccccc4)nccc32)cc1)Nc1cc(C(F)(F)F)cc(C(F)(F)F)c1 | 1800 nM | – | –
Cc1cc(NC(=O)Nc2cccc(Cl)c2Cl)ccc1-n1ccc2c(NC(=O)c3ccccc3)nccc21 | > 10000 nM | – | –
CCN1CCN(Cc2ccc(NC(=O)Nc3ccc(-n4ccc5c(NC(=O)c6ccccc6)nccc54)cc3)cc2C(F)(F)F)CC1 | 95 nM | 0.98 µM | IC50 [3]: 3620 nM; IC50 [4]: 764 nM; IC50 [5]: 1270 nM; IC50 [6]: 481 nM; IC50 [7]: 1.54 µM; IC50 [8]: 1220 nM; IC50 [9]: 894 nM; IC50 [10]: 1290 nM; IC50 [11]: 1590 nM
O=C(Nc1ccc(-n2ccc3c(NC(=O)c4ccccc4)nccc32)cc1)c1ccc(N2CCOCC2)c(C(F)(F)F)c1 | 7 nM | 1.74 µM | IC50 [3]: 637 nM; IC50 [4]: 138 nM; IC50 [5]: 485 nM; IC50 [6]: 45.6 nM; IC50 [7]: 11.5 µM; IC50 [8]: 763 nM; IC50 [9]: 119 nM; IC50 [10]: 292 nM; IC50 [11]: 1980 nM
Cc1cc(NC(=O)c2cccc(C(F)(F)F)c2)ccc1-n1ccc2c(NC(=O)c3ccccc3)nccc21 | > 10000 nM | – | –
CNC(=O)c1cc(Oc2ccc(NC(=O)Nc3ccc(Cl)c(C(F)(F)F)c3)cc2)ccn1 [SORAFENIB] | 5600 nM | 24.8 µM | –

Further lines, with some results ahead:

IC50 [1] | SMILES | IC50 [2] | also measured
> 10000 nM | O=C(Nc1ccc(-n2ccc3c(NC(=O)c4ccccc4)nccc32)cc1)Nc1cccc(Cl)c1Cl | – | –
200 nM | O=C(Nc1ccc(-n2ccc3c(NC(=O)c4ccccc4)nccc32)cc1)Nc1ccc(Cl)c(Cl)c1 | 11.5 µM | –
5400 nM | Nc1nccc2c1ccn2-c1ccc(NC(=O)Nc2cccc(C(F)(F)F)c2)cc1 | – | –
8000 nM | Nc1nccc2c1ccn2-c1ccc(NC(=O)Nc2ccc(Cl)c(C(F)(F)F)c2)cc1 | – | –
100 nM | O=C(Nc1ccc(-n2ccc3c(NC(=O)c4ccccc4)nccc32)cc1)c1cccc(C(F)(F)F)c1 | 0.05 µM | –
16.4 nM | O=C(Nc1ccc(-n2ccc3c(NC(=O)c4ccccc4)nccc32)cc1)c1ccc(Cl)c(C(F)(F)F)c1 | 5.65 µM | –
800 nM | Cc1cn(-c2cc(C(=O)Nc3ccc(-n4ccc5c(NC(=O)c6ccccc6)nccc54)cc3)cc(C(F)(F)F)c2)cn1 | 5.57 µM | –
300 nM | O=C(Nc1ccc(-n2ccc3c(NC(=O)c4ccccc4)nccc32)cc1)c1cc(N2CCOCC2)cc(C(F)(F)F)c1 | 0.27 µM | –
2700 nM | Cc1cc(NC(=O)c2ccc(Cl)c(C(F)(F)F)c2)ccc1-n1ccc2c(NC(=O)c3ccccc3)nccc21 | – | –
1000 nM | O=C(Nc1nccc2c1ccn2-c1ccc(NC(=O)c2ccc(-c3cc(C(F)(F)F)ccc3Cl)o2)cc1)c1ccccc1 | 15.9 µM | –
3800 nM | Nc1nccc2c1ccn2-c1ccc(NC(=O)c2ccc(Cl)c(C(F)(F)F)c2)cc1 | – | –
6200 nM | Nc1nccc2c1ccn2-c1ccc(NC(=O)c2ccc(N3CCOCC3)c(C(F)(F)F)c2)cc1 | – | –
